In ChEMBL document CHEMBL2331353, “Synthesis and biological evaluation of some novel resveratrol amide derivatives as potential anti-tumor agents” (Eur J Med Chem, 2013):

How the values were obtained:
MCF7 = assay: Antitumor activity against human MCF7 cells assessed as inhibition of cell proliferation after 48 hrs by MTT assay; type: functional, cell-based; details: MCF7, 48 h
Method in brief: (§1)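 Cells grown to log phase in RPMI 1640 with 10% FBS, seeded at 2×10^4 cells/mL and preincubated 24 h at 37 °C, 5% CO2. Compounds at preset concentrations added (6 wells), celecoxib as positive reference, 48 h exposure. MTT (2.5 mg/mL in PBS) for 4 h, then SDS/isobutanol/HCl extraction overnight at 37 °C. OD read at 570 nm. Triplicate wells per concentration, at least three independent runs.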

[1] = molecular target: T1, Prostaglandin G/H synthase 2 (Mus musculus, UniProt Q05769); assay: Inhibition of COX-2 in mouse RAW264.7 cells assessed as decrease in LPS-induced PGE2 production; type: cell-based
T1 sequence (Q05769 whole entry): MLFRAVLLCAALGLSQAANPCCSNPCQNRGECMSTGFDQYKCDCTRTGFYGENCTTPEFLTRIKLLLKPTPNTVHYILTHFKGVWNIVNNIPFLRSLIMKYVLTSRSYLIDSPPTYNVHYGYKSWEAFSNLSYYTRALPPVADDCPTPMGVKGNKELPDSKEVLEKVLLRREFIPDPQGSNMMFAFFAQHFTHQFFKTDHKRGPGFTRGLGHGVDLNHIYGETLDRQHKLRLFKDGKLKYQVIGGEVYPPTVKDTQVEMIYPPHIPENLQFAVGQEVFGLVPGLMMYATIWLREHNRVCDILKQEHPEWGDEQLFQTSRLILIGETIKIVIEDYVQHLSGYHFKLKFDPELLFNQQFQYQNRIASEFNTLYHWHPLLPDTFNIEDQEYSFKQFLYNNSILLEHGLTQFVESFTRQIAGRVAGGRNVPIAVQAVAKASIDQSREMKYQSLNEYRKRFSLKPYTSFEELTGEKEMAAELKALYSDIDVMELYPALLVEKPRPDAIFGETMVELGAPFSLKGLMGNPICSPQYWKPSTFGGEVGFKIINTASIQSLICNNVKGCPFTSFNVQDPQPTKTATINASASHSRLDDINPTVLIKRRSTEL

[2] = molecular target: Prostaglandin G/H synthase 1 (Homo sapiens, UniProt P23219); assay: Inhibition of COX-1 (unknown origin) by chemiluminescence assay
Chain of Prostaglandin G/H synthase 1 (P23219 whole entry): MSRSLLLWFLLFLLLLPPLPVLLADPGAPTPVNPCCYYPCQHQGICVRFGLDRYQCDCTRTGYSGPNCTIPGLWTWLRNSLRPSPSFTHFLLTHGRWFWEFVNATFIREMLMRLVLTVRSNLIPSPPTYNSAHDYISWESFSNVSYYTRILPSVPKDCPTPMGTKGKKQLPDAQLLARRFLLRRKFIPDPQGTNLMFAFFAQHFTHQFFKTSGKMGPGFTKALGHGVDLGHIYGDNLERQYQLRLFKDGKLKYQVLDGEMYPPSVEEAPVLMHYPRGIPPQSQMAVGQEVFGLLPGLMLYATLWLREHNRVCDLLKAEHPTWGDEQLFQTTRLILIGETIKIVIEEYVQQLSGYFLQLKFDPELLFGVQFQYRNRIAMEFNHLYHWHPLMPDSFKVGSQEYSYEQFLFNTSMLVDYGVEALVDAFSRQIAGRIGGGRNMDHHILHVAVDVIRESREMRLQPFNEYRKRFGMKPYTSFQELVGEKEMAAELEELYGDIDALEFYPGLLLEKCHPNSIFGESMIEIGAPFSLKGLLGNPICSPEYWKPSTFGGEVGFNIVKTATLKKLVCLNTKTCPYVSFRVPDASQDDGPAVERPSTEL

[3] = molecular target: T2, Prostaglandin G/H synthase 2 (Homo sapiens, UniProt P35354); assay: Inhibition of COX-2 (unknown origin) by chemiluminescence assay
T2 sequence (P35354 whole entry): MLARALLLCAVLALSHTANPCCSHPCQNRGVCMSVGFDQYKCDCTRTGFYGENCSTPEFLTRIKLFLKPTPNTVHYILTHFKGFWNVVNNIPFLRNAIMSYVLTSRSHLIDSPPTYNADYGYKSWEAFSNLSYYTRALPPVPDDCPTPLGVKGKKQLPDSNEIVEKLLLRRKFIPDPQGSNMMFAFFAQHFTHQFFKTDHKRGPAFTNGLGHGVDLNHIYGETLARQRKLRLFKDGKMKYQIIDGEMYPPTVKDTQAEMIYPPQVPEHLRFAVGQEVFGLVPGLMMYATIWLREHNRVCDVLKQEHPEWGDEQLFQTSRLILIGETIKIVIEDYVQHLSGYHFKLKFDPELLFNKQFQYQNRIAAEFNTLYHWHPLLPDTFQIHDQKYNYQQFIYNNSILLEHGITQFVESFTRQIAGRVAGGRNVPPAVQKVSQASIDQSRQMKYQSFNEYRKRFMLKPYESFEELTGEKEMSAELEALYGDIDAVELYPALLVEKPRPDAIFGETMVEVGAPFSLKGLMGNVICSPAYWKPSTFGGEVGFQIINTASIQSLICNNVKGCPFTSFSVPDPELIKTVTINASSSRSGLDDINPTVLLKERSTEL

A549 = assay: Antitumor activity against human A549 cells assessed as inhibition of cell proliferation after 48 hrs by MTT assay; type: functional, cell-based; details: A549, 48 h; method in brief: as §1
B16-F10 = assay: Antitumor activity against mouse B16F10 cells assessed as inhibition of cell proliferation after 48 hrs by MTT assay; type: functional, cell-based; details: B16-F10, 48 h; method in brief: as §1

| SMILES | IC50 (MCF7) | IC50 [1] | IC50 [2] | IC50 [3] | IC50 (A549) | IC50 (B16-F10) |
| --- | --- | --- | --- | --- | --- | --- |
| C#CCNC(=O)/C=C/c1c(/C=C/c2ccc(OC)cc2)cc(OC)cc1OC | 4.56 µM | 5.08 µM | > 50 µM | 9.08 µM | 6.93 µM | 8.28 µM |
| CCC1CCCCN1C(=O)/C=C/c1c(/C=C/c2ccc(OC)cc2)cc(OC)cc1OC (stereo not drawn) | 5.24 µM | 6.27 µM | > 50 µM | 10.3 µM | 5.6 µM | 7.38 µM |
| COc1ccc(/C=C/c2cc(OC)cc(OC)c2/C=C/C(=O)N2CCSCC2)cc1 | 2.76 µM | 3.18 µM | 45.2 µM | 8.01 µM | 5.4 µM | 8.1 µM |
| COc1ccc(/C=C/c2cc(OC)cc(OC)c2/C=C/C(=O)Nc2cc(OC)c(OC)c(OC)c2)cc1 | 7.01 µM | 2.1 µM | > 50 µM | 6.66 µM | 5.14 µM | 8.15 µM |
| COc1ccc(/C=C/c2cc(OC)cc(OC)c2/C=C/C(=O)N2CCN(C)CC2)cc1 | 2.29 µM | 1.62 µM | 39.1 µM | 5.78 µM | 4.51 µM | 5.67 µM |
| COc1ccc(/C=C/c2cc(OC)cc(OC)c2/C=C/C(=O)NCCCN2CCOCC2)cc1 | 4.15 µM | 3.68 µM | > 50 µM | 8.92 µM | 4.22 µM | 6.83 µM |
| COc1ccc(/C=C/c2cc(OC)cc(OC)c2/C=C/C(=O)N2CCC(C)CC2)cc1 | 6.45 µM | 8.09 µM | > 50 µM | 10.3 µM | 7.2 µM | 7.76 µM |
| COc1ccc(/C=C/c2cc(OC)cc(OC)c2/C=C/C(=O)NC(C)(C)C)cc1 | 13.6 µM | 5.29 µM | > 50 µM | 11.1 µM | 8.67 µM | 7.98 µM |
| COc1ccc(/C=C/c2cc(OC)cc(OC)c2/C=C/C(=O)N2CCC(c3ccccc3)CC2)cc1 | 4.23 µM | 3.55 µM | > 50 µM | 8.57 µM | 6.69 µM | 9.18 µM |
| COc1ccc(/C=C/c2cc(OC)cc(OC)c2/C=C/C(=O)N2CCCC2)cc1 | 4.2 µM | 3.76 µM | > 50 µM | 8.87 µM | 6.35 µM | 9.28 µM |
| COc1ccc(/C=C/c2cc(OC)cc(OC)c2/C=C/C(=O)NC2CCCCC2)cc1 | 2.63 µM | 1.98 µM | > 50 µM | 5.09 µM | 3.61 µM | 5.48 µM |
| COc1ccc(/C=C/c2cc(OC)cc(OC)c2/C=C/C(=O)N2CCCCC2)cc1 | 6.05 µM | 15.3 µM | > 50 µM | 23.2 µM | 10.6 µM | 9.75 µM |
| Cc1ccc(-c2cc(C(F)(F)F)nn2-c2ccc(S(N)(=O)=O)cc2)cc1 [CELECOXIB] | – | – | – | – | 15.6 µM | – |
| COc1ccc(/C=C/c2cc(OC)cc(OC)c2/C=C/C(=O)N2CCOCC2)cc1 | 3.31 µM | 0.85 µM | > 50 µM | 1.88 µM | 2.32 µM | 3.08 µM |
| COc1ccc(/C=C/c2cc(OC)cc(OC)c2/C=C/C(=O)N2CCCC(C)C2)cc1 (stereo not drawn) | 11.9 µM | 3.16 µM | > 50 µM | 7.09 µM | 5.82 µM | 8.25 µM |

Results, then the compound that gave them:

| IC50 (MCF7) | IC50 [1] | IC50 [2] | IC50 [3] | IC50 (A549) | IC50 (B16-F10) | SMILES |
| --- | --- | --- | --- | --- | --- | --- |
| 2 µM | 3.88 µM | 45.9 µM | 8.06 µM | 5.58 µM | 5.98 µM | CCCN(CCC)C(=O)/C=C/c1c(/C=C/c2ccc(OC)cc2)cc(OC)cc1OC |
| 3.99 µM | 4.12 µM | > 50 µM | 10.1 µM | 6.16 µM | 9.03 µM | CCCCN(CCCC)C(=O)/C=C/c1c(/C=C/c2ccc(OC)cc2)cc(OC)cc1OC |
| 6.13 µM | 7.19 µM | > 50 µM | 16.4 µM | 7.49 µM | 9.27 µM | CCCCCN(CCCCC)C(=O)/C=C/c1c(/C=C/c2ccc(OC)cc2)cc(OC)cc1OC |
| 2.56 µM | 0.72 µM | 40.4 µM | 2.01 µM | 2.36 µM | 4.02 µM | COc1ccc(/C=C/c2cc(OC)cc(OC)c2/C=C/C(=O)NC(C)C)cc1 |
| 4.03 µM | 3.1 µM | > 50 µM | 9.08 µM | 5.34 µM | 8.02 µM | CCCCCCN(CCCCCC)C(=O)/C=C/c1c(/C=C/c2ccc(OC)cc2)cc(OC)cc1OC |
| 5.29 µM | 6.12 µM | > 50 µM | 15.1 µM | 10.4 µM | 12.7 µM | COc1ccc(/C=C/c2cc(OC)cc(OC)c2/C=C/C(=O)NCC(C)C)cc1 |
| 7.06 µM | 7.06 µM | 35.4 µM | 12.4 µM | 7.86 µM | 6.99 µM | CCNC(=O)/C=C/c1c(/C=C/c2ccc(OC)cc2)cc(OC)cc1OC |
| 6.1 µM | 3.01 µM | > 50 µM | 6.89 µM | 5.46 µM | 6.78 µM | COc1ccc(/C=C/c2cc(OC)cc(OC)c2/C=C/C(=O)O)cc1 |
| 1.98 µM | 0.39 µM | 38.4 µM | 1.27 µM | 1.98 µM | 2.78 µM | COc1ccc(/C=C/c2cc(OC)cc(OC)c2/C=C/C(=O)NCCCCl)cc1 |
| 3.43 µM | 2.09 µM | > 50 µM | 4.56 µM | 3.95 µM | 4.38 µM | CCC(C)NC(=O)/C=C/c1c(/C=C/c2ccc(OC)cc2)cc(OC)cc1OC (stereo not drawn) |
| 3.22 µM | 3.28 µM | 35 µM | 8.01 µM | 5.89 µM | 8.18 µM | C=CCN(CC=C)C(=O)/C=C/c1c(/C=C/c2ccc(OC)cc2)cc(OC)cc1OC |
| 4.28 µM | 13.8 µM | > 50 µM | 20.1 µM | 8.66 µM | 8.06 µM | CCCCCCCCNC(=O)/C=C/c1c(/C=C/c2ccc(OC)cc2)cc(OC)cc1OC |
| 2.39 µM | 2.56 µM | > 50 µM | 6.84 µM | 3.35 µM | 4.85 µM | COc1ccc(/C=C/c2cc(OC)cc(OC)c2/C=C/C(=O)N(CC(C)C)CC(C)C)cc1 |
| 5.53 µM | 5.01 µM | 34.7 µM | 8.99 µM | 6.23 µM | 7.18 µM | CCCCCCNC(=O)/C=C/c1c(/C=C/c2ccc(OC)cc2)cc(OC)cc1OC |
| 6.86 µM | 4.36 µM | > 50 µM | 13 µM | 6 µM | 5.78 µM | COc1ccc(/C=C/c2cc(OC)cc(OC)c2/C=C/C(=O)N(C)C)cc1 |
| 5.61 µM | 2.08 µM | > 50 µM | 6.75 µM | 5.17 µM | 9.08 µM | CCCNC(=O)/C=C/c1c(/C=C/c2ccc(OC)cc2)cc(OC)cc1OC |
| 2.3 µM | 0.45 µM | 32.3 µM | 1.36 µM | 2 µM | 3.45 µM | COc1ccc(/C=C/c2cc(OC)cc(OC)c2/C=C/C(=O)NCCCl)cc1 |
| 6.55 µM | 2.15 µM | > 50 µM | 4.67 µM | 3.35 µM | 3.98 µM | CCN(CC)C(=O)/C=C/c1c(/C=C/c2ccc(OC)cc2)cc(OC)cc1OC |
